According to ChEMBL document CHEMBL2177013, “Synthesis and biological evaluation of tylophorine-derived dibenzoquinolines as orally active agents: exploration of the role of tylophorine e ring on biological activity” (J Med Chem, 2012):

Assays:
[1] = Growth inhibition of human HONE1 cells; format: functional
Method in brief: (§1)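 Cells seeded per well: NUGC-3 4500, HONE-1 6000, MCF-7 6500, NCI-H460 2500, HepG2 10000, A549 5000; A549 grown in RPMI 1640 with 2 g/L NaHCO₃, 2 mM L-glutamine and 10% FBS. GI₅₀ = concentration giving 50% growth inhibition, mean of at least three experiments each in duplicate. Paclitaxel served as positive control.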

MCF7 = experiment: Growth inhibition of human MCF7 cells; format: functional; method in brief: as §1
NUGC-3 = experiment: Growth inhibition of human NUGC3 cells; format: functional; method in brief: as §1
HepG2 = experiment: Growth inhibition of human HepG2 cells; format: functional; method in brief: as §1
NCI-H460 = experiment: Growth inhibition of human NCI-H460 cells; format: functional; method in brief: as §1
A549 = experiment: Growth inhibition of human A549 cells; format: functional; method in brief: as §1
[2] = tested on: Transmissible gastroenteritis virus; experiment: Antiviral activity against Transmissible gastroenteritis virus infected in ST cells pre-treated 2 hrs before virus infection measured 6 hrs post virus infection by immunofluorescent assay; format: functional, organism-based; conditions: Alphacoronavirus 1, ST
Method in brief: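 ST cells, with or without 2 h compound pretreatment (10 concentrations), infected with TGEV at MOI 10. Immunofluorescence with anti-spike and anti-nucleocapsid antibodies at 6 hpi. EC50 from dose–response curves, mean of at least three experiments, each in duplicate.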

[3] = Cytotoxicity against mouse RAW264.7 cells; format: cell-based
Method in brief: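 RAW264.7 cells stimulated with LPS/IFNγ and compound-treated in parallel with the NO assay; CC50 taken as concentration giving 50% inhibition of cell growth. Mean of at least three experiments, each in duplicate.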

RAW264.7 = experiment: Antiinflammatory activity in mouse RAW264.7 cells assessed as inhibition of LPS-induced nitric oxide production incubated for 18 hrs by nitrate/nitrite assay; format: functional, cell-based; conditions: RAW264.7, 18 h
Method in brief: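 RAW264.7 seeded 65000 cells/well, cultured 24 h, then medium replaced with complete medium containing IFNγ (20 ng/mL)/LPS (5 μg/mL) plus compound at various concentrations for 18 h; nitric oxide measured by Nitrate/Nitrite kit. EC50 as mean of at least three experiments, each in duplicate.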

| SMILES | GI50 [1] | GI50 (MCF7) | GI50 (NUGC-3) | GI50 (HepG2) | GI50 (NCI-H460) | GI50 (A549) | EC50 [2] | CC50 [3] | EC50 (RAW264.7) |
| --- | --- | --- | --- | --- | --- | --- | --- | --- | --- |
| COc1cc2c3c(c4cc(OC)c(OC)cc4c2cc1OC)CN(CCCOC1CCCCO1)CC3 (centres undefined) | 9650 nM | 9800 nM | 8220 nM | 14000 nM | 7490 nM | 3780 nM | 30800 nM |  |  |
| COc1cc2c3c(c4cc(OC)c(OC)cc4c2cc1OC)CN(CCC1OCCO1)CC3 | 6130 nM | 4600 nM | 4950 nM | 6490 nM | 4150 nM | 4820 nM | 31900 nM |  |  |
| COc1cc2c3c(c4cc(OC)c(OC)cc4c2cc1OC)C(O)CN(C(C)C)C3 (centres undefined) | 1710 nM | 1210 nM | 870 nM | 1860 nM | 1070 nM | 1230 nM | 2740 nM | > 4000 nM | 2050 nM |
| CCCN1Cc2c(c3ccc(OC)cc3c3cc(OC)c(OC)cc23)C(O)C1 (centres undefined) | 140 nM | 110 nM | 110 nM | 110 nM | 50 nM | 50 nM | 120 nM |  |  |
| COc1cc2c3c(c4cc(OC)c(OC)cc4c2cc1OC)CN(CCCNC(=O)OC(C)(C)C)CC3 | 4520 nM | 3350 nM | 3400 nM | 4150 nM | 2890 nM | 3550 nM | 1030 nM |  |  |
| COc1cc2c3c(c4cc(OC)c(OC)cc4c2cc1OC)CN(C1C=CCCC1)CC3 (centres undefined) | 2530 nM | 2210 nM | 1880 nM | 3640 nM | 2300 nM | 1920 nM | 2990 nM |  |  |
| CCCN1CCc2c(c3cc(OC)ccc3c3c(OC)c(OC)ccc23)C1 | 4750 nM | 4110 nM | 3720 nM | 6290 nM | 3760 nM | 3670 nM | 2630 nM |  |  |
| CCCCN1Cc2c(c3ccc(OC)cc3c3cc(OC)c(OC)cc23)C(O)C1 (centres undefined) | 3000 nM | 2330 nM | 1860 nM | 1850 nM | 1480 nM | 1320 nM | 2920 nM |  |  |
| CCCCCN1CCc2c(c3cc(OC)c(OC)cc3c3cc(OC)c(OC)cc23)C1 | 6200 nM | 9510 nM | 7670 nM | 8050 nM | 6110 nM |  | 6530 nM |  |  |
| CCC(C)N1CCc2c(c3cc(OC)c(OC)cc3c3cc(OC)c(OC)cc23)C1 (centres undefined) | 1150 nM | 400 nM | 440 nM | 510 nM | 450 nM | 530 nM | 730 nM |  |  |
| CCCN1Cc2c(c3cc(OC)c(OC)cc3c3cc(OC)c(OC)cc23)C(O)C1 (centres undefined) | 1740 nM | 1020 nM | 730 nM | 1680 nM | 1080 nM | 1190 nM | 670 nM | > 4000 nM | 2200 nM |
| COc1cc2c3c(c4cc(OC)c(OC)cc4c2cc1OC)CN(CCCO)CC3 | 16600 nM | 7140 nM | 6630 nM | 16900 nM | 9410 nM | 5470 nM | 19300 nM |  |  |
| CCN1CCc2c(c3cc(OC)ccc3c3cc(OC)c(OC)cc23)C1 | 4870 nM | 3120 nM | 3480 nM | 4010 nM | 3390 nM | 4380 nM | 14200 nM |  |  |
| COc1cc2c3c(c4cc(OC)c(OC)cc4c2cc1OC)CN(CC(C)C)CC3 | 1720 nM | 910 nM | 1040 nM | 1810 nM | 870 nM | 1320 nM | 1360 nM |  |  |
| CCCN1CCc2c(c3cc(OC)c(OC)cc3c3c(OC)c(OC)c(OC)cc23)C1 | 960 nM | 620 nM | 540 nM | 860 nM | 490 nM | 790 nM | 770 nM |  |  |
| COc1cc2c3c(c4cc(OC)c(OC)cc4c2cc1OC)CN(CC1OCCO1)CC3 | 22100 nM | 22400 nM | 19100 nM | 41000 nM | 18500 nM | 31500 nM | > 50000 nM |  |  |
| CCCN1CCc2c(c3cc(OC)ccc3c3cc(OC)c(OC)cc23)C1 | 5560 nM | 3750 nM | 4630 nM | 4480 nM | 3820 nM | 4640 nM | 8910 nM |  |  |
| CCCN1Cc2c(c3cc(OC)c(OC)c(OC)c3c3cc(OC)c(OC)cc23)C(O)C1 (centres undefined) | 820 nM | 590 nM | 490 nM | 830 nM | 590 nM | 820 nM | 660 nM |  |  |
| CCCN1CCc2c(c3ccc(OC)cc3c3cc(OC)c(OC)cc23)C1 | 3310 nM | 2830 nM | 2940 nM | 3170 nM | 2400 nM | 2950 nM | 8680 nM |  |  |
| CCCCN1CCc2c(c3cc(OC)c(OC)cc3c3cc(OC)ccc23)C1 | 4770 nM | 4730 nM | 3990 nM | 4040 nM | 3510 nM | 2390 nM | 5600 nM |  |  |
| CC(=O)O[C@H]1C(=O)[C@@]2(C)[C@H]([C@H](OC(=O)c3ccccc3)[C@]3(O)C[C@H](OC(=O)[C@H](O)[C@@H](NC(=O)c4ccccc4)c4ccccc4)C(C)=C1C3(C)C)[C@]1(OC(C)=O)CO[C@@H]1C[C@@H]2O [PACLITAXEL] | 20 nM | 30 nM | 20 nM | 180 nM | 30 nM | 60 nM |  |  |  |
| CCCCN1CCc2c(c3cc(OC)c(OC)cc3c3c(OC)c(OC)c(OC)cc23)C1 | 4060 nM | 3190 nM | 2540 nM | 5010 nM | 2680 nM | 3010 nM | 2920 nM |  |  |
| COc1cc2c3c(c4cc(OC)c(OC)cc4c2cc1OC)CN(CCCN)CC3 | 21100 nM | 15300 nM | 10300 nM | 36900 nM | 11700 nM | 6040 nM | 23400 nM |  |  |
| CCN1CCc2c(c3cc(OC)c(OC)cc3c3c(OC)c(OC)c(OC)cc23)C1 | 1990 nM | 1180 nM | 1700 nM | 2500 nM | 870 nM | 1410 nM | 1140 nM |  |  |
| COc1cc2c3c(c4cc(OC)c(OC)c(OC)c4c2cc1OC)CCN(C(C)C)C3 | 1120 nM | 720 nM | 640 nM | 1610 nM | 570 nM | 760 nM | 780 nM |  |  |
| CCCN1CCc2c(c3cc(OC)c(OC)cc3c3cc(OC)ccc23)C1 | 770 nM | 420 nM | 430 nM | 480 nM | 260 nM | 470 nM | 680 nM |  |  |
